Source: PubChem (The Scripps Research Institute Molecular Screening Center)
M5 PAM = potentiates acetylcholine response at human M5 receptor; CHO-K1 hM5, Fluo-8 calcium, ACh EC20 PAM; 0% = ACh EC20, 100% = ACh EC100; activation, % at 3 µM; 0.3% of 360,000 active; AID 624038;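 active = activation above the run cutoff, the mean activation of all test compounds plus 3 SD, cut at about 18% in these data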
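System – CHO-K1 hM5 cells · Compound – 3 µM, single dose · Incubation – compound preincubation 140 s before EC20 acetylcholine addition · Technique – Fluo-8 calcium fluorescence · Measure – Max/basal fluorescence ratio as % of EC20–EC100 ACh window · Benchmarks – low control EC20 acetylcholine (0%), high control EC100 acetylcholine (100%) · Replication – singlicate, one well per test compound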
M5 antag = antagonists of human muscarinic M5 receptor (CHRM5). 0.59% of 360,000 active. P08912. inhibition, % at 3 µM. CHO-hM5 cells, Fluo-8 calcium fluorescence, ACh EC80;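 active = inhibition above a per-plate cutoff, the mean of that plate's test compounds plus 3 SD, cut at about 27% in these data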
M4 PAM = CHRM4 positive allosteric modulation; P08173; CHO-K1 hM4/Gqi5, Fluo-8 calcium fluorescence, ACh EC20; 0% = ACh EC20, 100% = maximal ACh; activation, % at 3 µM; 0.4% of 360,000 active; AID 624126;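 active = activation above its plate's cutoff, the mean activation of sample wells plus 3 SD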
Target sequence (P08173 whole entry, looked up): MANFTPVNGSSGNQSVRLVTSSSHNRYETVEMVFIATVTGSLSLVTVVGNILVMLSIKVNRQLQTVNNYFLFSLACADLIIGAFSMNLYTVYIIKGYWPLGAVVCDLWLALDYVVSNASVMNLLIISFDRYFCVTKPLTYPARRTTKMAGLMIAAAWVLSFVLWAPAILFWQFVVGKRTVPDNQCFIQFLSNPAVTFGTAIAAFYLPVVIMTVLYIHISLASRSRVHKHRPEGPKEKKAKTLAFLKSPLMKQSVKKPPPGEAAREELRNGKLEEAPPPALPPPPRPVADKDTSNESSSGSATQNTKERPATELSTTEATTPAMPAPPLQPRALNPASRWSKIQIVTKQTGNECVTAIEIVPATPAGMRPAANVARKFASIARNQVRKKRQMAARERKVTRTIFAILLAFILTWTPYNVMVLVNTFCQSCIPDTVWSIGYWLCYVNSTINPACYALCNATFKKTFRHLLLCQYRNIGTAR
CHRM4 antagonist = CHRM4 antagonism in calcium assay; P08173; CHO-hM4 cells, ACh EC80, Fluo-8 calcium fluorescence; inhibition, % at 3 µM; 0.73% of 360,000 active; AID 624125;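 active = inhibition above its plate's cutoff, the mean inhibition of sample wells plus 3 SD, cut at about 27% in these data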
CHRM4 agonist = agonists of human muscarinic M4 receptor (CHRM4); P08173; activation, % at 3 µM; CHO-K1 hM4/Gqi5, Fluo-8 calcium fluorescence; vehicle 0%, full acetylcholine response 100%; 0.14% of 360,000 active; AID 624127;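 active = activation above the run mean over all test wells plus 3 SD, cut at about 32% in these data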;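 note: peak over basal fluorescence ratio per well then scaled between controls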
CHRM5 agonist = CHRM5 agonism in calcium assay. P08912. CHO-K1 hM5 cells, Fluo-8 calcium fluorescence; 0% DMSO wells, 100% maximal acetylcholine response. activation, % at 3 µM. 0.19% of 360,000 active. AID 624037;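 active = activation above the run's mean over test compounds plus 3 SD, cut at about 23% in these data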;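 note: signal is peak over basal fluorescence ratio across the kinetic read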
A number is an active result; i = inactive. Only some compounds are listed: those with a hit (about 1.8% of all), similar ones and a draw of the others.

SMILES | M5 PAM | M5 antag | M4 PAM | CHRM4 antagonist | CHRM4 agonist | CHRM5 agonist
COc1cc(NC(=O)CN2C(=O)C(c3ccccc3)=NC23CCCCCC3)cc(OC)c1 | i | i | 21 | i | i | i
O=C(C[n+]1ccc(/C=N/O)cc1)NC(=O)Nc1ccccc1 | i | i | i | i | i | i
COC(=O)c1ccc(/C=C/c2c(-c3ccc(OC)cc3)oc3ccccc23)cc1 | i | i | 26 | i | i | i
COc1cccc(CNC(=O)CCNS(=O)(=O)c2ccc3[nH]c(=O)oc3c2)c1 | i | i | 16 | i | i | i
Cc1ccc(NS(=O)(=O)c2ccc(C(=O)NCc3ccccn3)cc2)cc1 | i | i | i | i | i | i
O=C(NCC1OCCCN1S(=O)(=O)c1ccc(F)cc1)C(=O)NC1CCCC1 (configuration not stated) | i | i | i | i | i | i
NC(=O)c1nsc(C(=O)N(c2ccccc2)C(C(=O)NCc2ccc(F)cc2)c2ccc(O)cc2)c1N (configuration not stated) | i | i | i | 30.6 | i | i
CN(C)CCCN1c2ccccc2CCc2ccc(Cl)cc21 | i | 92 | i | 72 | i | i
COc1ccc(N(CC(=O)Nc2ccccc2OC)S(=O)(=O)c2ccc(NC(C)=O)cc2)cc1 | i | 32 | i | i | i | i
Cc1cccc(C(=O)NC(=S)NNC(=O)c2ccc(Cl)cc2)c1 | i | 30 | i | 40 | 132 | 90
O=C(c1cccc(C(F)(F)F)c1)N1CCCCCC1 | i | i | i | i | i | i
CCOC(=O)c1[nH]ncc1CN1CCCC(C(=O)c2cccc(OC(C)C)c2)C1 (configuration not stated) | i | i | i | i | i | i
CCN(CC)S(=O)(=O)c1cccc(NC(=O)/C=C/c2cccc([N+](=O)[O-])c2)c1 | i | 32.5 | i | i | i | i
CCOC(=O)c1ccc(N=C2C(=S)N(c3ccc(C(=O)OCC)cc3)C(=N)N2/N=C/c2ccccc2)cc1 | i | 87 | i | 99 | i | i
COc1cc(/C=C2\SC(=O)N(c3ccc(Cl)cc3)C2=O)cc([N+](=O)[O-])c1O | i | i | i | i | i | i
Cc1ccc2c(c1)NC(=O)C(CC(=O)Nc1ccc(CN3CCC(C)CC3)cc1)O2 (configuration not stated) | i | 71 | i | 99 | i | i
CCOC(=O)c1ccccc1Cc1nc2ccccc2c(=O)[nH]1 | i | 44 | i | i | i | i
Cc1cc(C)nc(Nc2ccc(Cl)cc2C)n1 | i | i | i | i | i | i
C/C(CC(=O)NCc1ccccc1)=N\NC(=O)c1cnccn1 | i | i | 31 | i | i | i
Nc1ccccc1S(N)(=O)=O | i | i | i | i | i | i
C[N+]1(CC(=O)OC2CCCCCCCCCCC2)CCCC1 | i | i | i | 35 | i | i
CCOC(=O)c1ccc(NC(=O)c2nc[nH]c2C(=O)N(CC)CC)cc1 | i | i | 21.7 | i | i | i
CCOC(=O)C1CCN(Cc2cc(Cl)c3ccccc3c2O)CC1 | i | i | i | 29 | i | i
COc1cccc(NC(=O)CN(C)C(=O)c2ccc(COc3ccccc3)cc2)c1 | i | i | i | i | i | i
CC(=O)Nc1cccc(C(=O)OC2CCOC2=O)c1 (configuration not stated) | i | i | i | i | i | i
SMILES | M5 PAM | M5 antag | M4 PAM | CHRM4 antagonist | CHRM4 agonist | CHRM5 agonist
O=S(=O)(Nc1cccnc1)c1ccc(Br)c2ccccc12 | i | i | i | i | i | i
O=C(Nc1cccc(C(=O)Nc2cccc(Br)c2)c1)c1ccccc1 | i | 30 | i | i | i | i
O=C(COC(=O)C1(c2ccccc2)CCCC1)N1CCNC1=O | i | i | i | i | i | i
CCCn1cnnc1CNC(=O)[C@H]1O[C@@H](n2ccc(N)nc2=O)[C@H](O)[C@@H]1O | i | i | i | i | i | i
CCN(CC)c1ccc(/C=C/c2cc(-c3ccccc3)c3ccccc3n2)cc1 | i | i | i | 31 | i | i
Cn1nc(C(=O)Nc2cccnc2)c2ccccc2c1=O | i | i | i | i | i | i
Cc1ccc(C)c(NC(=S)N2CCC(NC(=O)C3CCCCC3)CC2)c1 | i | i | i | i | i | i
CC(=O)c1ccc(N2CCC(c3cc(-c4ccc(Cl)cc4Cl)n[nH]3)CC2)c([N+](=O)[O-])c1 | i | i | i | 34 | i | i
CS(=O)(=O)N1CCC(Oc2cccc(C(=O)NCCCOc3cccnc3)c2)CC1 | i | i | i | i | i | i
Cc1ccccc1C(=O)N1CCC(C(=O)Nc2ccc(S(=O)(=O)N3C(C)CCCC3C)cc2)CC1 (configuration not stated) | i | i | i | i | i | i
O=S(=O)(c1cccc2cnccc12)N1CCCNCC1 | i | i | i | i | i | i
CS(=O)(=O)N(CC(=O)N1CCc2ccccc2C1)c1ccccc1Br | i | i | 16 | i | i | i
O=[N+]([O-])c1ccc(S(=O)(=O)Nc2ccncc2)cc1 | i | i | i | i | i | i
CC(C)Cc1ccc(C(C)C(=O)Nc2cccnc2)cc1 (configuration not stated) | i | i | i | i | i | 32
c1ccc(Cn2nnc3c(N4CCCC4)ncnc32)cc1 | i | i | 21 | i | i | i
CCN(CC)CCOC(=O)C1(c2ccccc2)CCCC1 | i | 99 | i | 98 | i | i
Cc1ccc(CNC(=O)CCc2nc3ccccc3c(=O)[nH]2)cc1 | 36 | i | i | i | i | i
NCCCCCc1nnc(SCc2ccccc2Cl)o1 | i | 28.1 | i | i | i | i
CN1C[C@@H]2C(c3ccccc3)C3(c4cccnc4)CC2(C3)[C@H]1c1ccccc1 (some centres not stated) | i | 31.1 | i | 56.7 | i | i
CC(OC(=O)Cc1coc2ccc3ccccc3c12)C(=O)NC(N)=O (configuration not stated) | i | i | i | i | i | i
